Compound activity from PubChem.
Rows were chosen to be rich in hits. Some 3.7% of all compounds tested hit in one or more screens of this group.
KCNK3 block – human KCNK3 channel inhibition, primary screen. O14649. AID 602410. B-score at 10 µM. CHO-KCNK3 thallium flux, FluxOR fluorescence; stronger effect = lower value. 0.84% of 340,000 active;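 active means B-score under library mean minus 4 SD, starting fluorescence ratio at most library mean plus 5 SD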;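 further: more negative B-score means stronger inhibition of thallium flux through KCNK3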
Target sequence (O14649 whole entry, looked up): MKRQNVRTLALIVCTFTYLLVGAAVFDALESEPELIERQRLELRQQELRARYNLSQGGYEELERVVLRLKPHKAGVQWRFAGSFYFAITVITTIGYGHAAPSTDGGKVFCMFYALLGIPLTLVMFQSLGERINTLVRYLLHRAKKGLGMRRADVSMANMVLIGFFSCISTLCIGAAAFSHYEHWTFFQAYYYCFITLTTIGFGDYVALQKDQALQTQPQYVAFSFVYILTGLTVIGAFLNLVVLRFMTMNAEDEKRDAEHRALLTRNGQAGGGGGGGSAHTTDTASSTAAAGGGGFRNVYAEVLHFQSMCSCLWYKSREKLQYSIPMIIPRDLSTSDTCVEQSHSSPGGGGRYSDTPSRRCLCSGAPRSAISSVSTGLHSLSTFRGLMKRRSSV
KCNK9 block – human KCNK9 channel inhibition; Q9NPC2; HEK293 KCNK9, FluxOR thallium flux fluorescence; stronger effect = lower value; B-score at 10 µM; 1.2% of 310,000 active; AID 488922;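 active means ratio B-score over 3 SD below the library mean, with starting fluorescence within 5 SD of its mean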;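 further: negative B-score means less thallium flux so channel inhibition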
Kir21 block – Kir2.1 (mouse) channel inhibition; P35561; HEK293-Kir2.1, FluxOR thallium flux fluorescence; stronger effect = lower value; B-score at 10 µM; 0.85% of 310,000 active;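 active means fluorescence ratio B-score at or below minus 3 SD of library scores, with starting-brightness B-score within 2 SD, cut at about -4.2 in these data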;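 further: channel flux triggered by added potassium and thallium sulfate stimulus; B-score of peak minus minimum fluorescence over baseline after thallium stimulus; more negative B-score means stronger Kir2.1 block with less thallium influx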
hERG protect – compounds protecting human hERG from proarrhythmic drug block | Q12809 | CHO-hERG, FluxOR thallium flux, dofetilide IC70 present | activation (rescue from dofetilide block), less the hit threshold, % at 10 µM | 0.51% of 310,000 active;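 active means activation above the mean of controls blocked by dofetilide plus 5 SD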;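 further: thallium influx through hERG after potassium depolarization seen as dye fluorescence rise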
KCNQ1 act – potentiates or activates the human KCNQ1 potassium channel. B-score at 10 µM. CHO-K1 KCNQ1, thallium flux FluxOR fluorescence; stronger effect = higher value. 0.35% of 310,000 active;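 active means fluorescence ratio B-score, a plate-corrected score, at least three library SD, with initial intensity B-score within 5 SD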
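Assay system: stable KCNQ1 CHO-K1 line; medium: assay buffer, equal DMSO in all wells; timing: 90 min dye loading and 20 min compound exposure, both at room temperature; technique: kinetic FluxOR thallium fluorescence, 10-s 1-Hz baseline, 110-s post-stimulus read; read-out basis: B score of baseline-normalized fluorescence ratio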
KCNQ1 inh – inhibitors of human KCNQ1 potassium channel; P51787; CHO-K1 KCNQ1, FluxOR thallium flux fluorescence; stronger effect = higher value; B-score at 10 µM; 1.3% of 310,000 active;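 active means compounds whose thallium flux B-score, printed positive for inhibition, exceeds three library SD while starting fluorescence stays within three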;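 further: channel opened by potassium depolarization with thallium stimulus after 20 min compound exposure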
KCNK3 confirm – confirmation of human KCNK3 two-pore domain potassium channel inhibitors. shares compounds with KCNK3 block. 99% of 2,400 active. CHO-KCNK3 thallium flux, FluxOR fluorescence; 0% buffer, 100% carvedilol maximal block. AID 651638. ratio percent of control, % at 10 µM;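 active means ratio percent of control, averaged over triplicates, above buffer control mean plus 5 SD, cut at about 64% in these data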;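 further: ratio is the fluorescence rise from min to max over baseline after thallium stimulus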
KCNK3 uninduced – KCNK3 inhibitor counter-screen hit in non-induced cells. shares compounds with KCNK3 block. non-induced KCNK3 parental cells, FluxOR thallium flux; stronger effect = lower value. thallium flux ratio (lower = more inhibition) at 10 µM. 40% of 2,400 active. AID 651747;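 active means thallium flux ratio, averaged over three wells, more than 5 SD below the buffer control mean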;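 further: host cells are CHO cells without KCNK3 induction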
Large screens that a line does not name were inactive (follow-up assays come after a bar, where shown).

Cc1ccc(C)c(CSC2=NCCN2S(=O)(=O)c2ccccc2)c1	KCNK3 block -11, KCNK9 block -7.9 | KCNK3 confirm 129 | KCNK3 uninduced 0.15
COc1cccc(N(CC(=O)NC2CCCCC2)C(=O)Cn2nnc(-c3ccc(C)o3)n2)c1	none
O=C(N/N=C/c1ccc(OC2CSC2)cc1)c1ccccc1	none
O=C(NNC(=O)c1ccccc1-n1cccc1)c1cncc(Br)c1	none (no result: KCNK9 block, Kir21 block, hERG protect, KCNQ1 act, KCNQ1 inh)
CCC(C)(c1ccc(C(=O)OC)s1)c1ccc(C(=O)OC)s1	KCNK3 block -9.1 | KCNK3 confirm 119 | KCNK3 uninduced 0.14
O=S(=O)(Nc1ccc(O)c(NS(=O)(=O)c2ccccc2)c1)c1ccccc1	none
Cc1nn2c([nH]c(=O)c3ccccc32)c1C=O	none
CCOC(=O)c1c(NC(=O)C2CCCO2)sc(C)c1C (stereo unspecified)	KCNK3 block -11 | KCNK3 confirm 109 | KCNK3 uninduced inactive
CCOC(=O)c1ccccc1NC(=O)c1ccc2c(SCC(=O)O)c3c(nc2c1)CCCC3	KCNK3 block -9.7 | KCNK3 confirm 123 | KCNK3 uninduced inactive
COc1cccc2c1OC[C@@H](CO)[C@H]2N(C)C(=O)Nc1ccccc1	none
CN(C)S(=O)(=O)c1ccc(C(=O)NCc2ccco2)cc1	KCNK3 block -9.2 | KCNK3 confirm 72 | KCNK3 uninduced inactive
Cc1nn(-c2ccc3ccccc3c2)c(=O)c2ccccc12	KCNK3 block -8.93 | KCNK3 confirm 91.7 | KCNK3 uninduced inactive
Cc1ccc(C)c(OCC(=O)Nc2ccccc2N2CCCC2)c1	KCNK3 block -10.3 | KCNK3 confirm 104.0 | KCNK3 uninduced inactive
Cc1cc(NC(=O)c2ccccc2F)nc2c1c(=O)oc1ccccc12	none
Cc1cccc(C(=O)Nc2ccc(NC(=O)CN3CCOCC3)cc2)c1	none
Cc1[nH]c2ccc(F)cc2c1CCN(Cc1cccnc1)C(=S)Nc1ccccc1	KCNK3 block -10.3 | KCNK3 confirm 91.3 | KCNK3 uninduced inactive
O=C(Nc1nnc(/C=C/c2ccccc2)s1)c1ccco1	none
CN(CC(=O)Nc1cccc(F)c1)CC(=O)Nc1ccccc1Oc1ccccc1	KCNK3 block -9.02 | KCNK3 confirm 105.3 | KCNK3 uninduced inactive
CC(C)(C)c1ccc(Cn2nnc3c(=O)[nH]c(C4CCN(C(=O)c5ccco5)CC4)nc32)cc1	KCNK3 block -8.94 | KCNK3 confirm 121.7 | KCNK3 uninduced 0.146
CC(C)n1ncc2c(C(=O)Nc3cccc(C#N)c3)cc(C3CC3)nc21	KCNK3 block -12 (no result: KCNK9 block, Kir21 block, hERG protect, KCNQ1 act, KCNQ1 inh) | KCNK3 confirm 118 | KCNK3 uninduced 0.13
COC(=O)c1c(-c2ccc(OC)cc2)sc2ccc(OC)cc12	none (no result: KCNK9 block, Kir21 block, hERG protect, KCNQ1 act, KCNQ1 inh)
C=CS(=O)(=O)c1sc(Cl)c(N2CCOCC2)c1[N+](=O)[O-]	KCNK3 block -8.98, Kir21 block -9.46, KCNQ1 act 11 | KCNK3 confirm 125.3 | KCNK3 uninduced 0.122
CCOc1ccc(Br)cc1S(=O)(=O)N1CCSC1	KCNK3 block -9, Kir21 block -5 | KCNK3 confirm 88 | KCNK3 uninduced inactive
Cc1cc(F)ccc1S(=O)(=O)NCC(c1ccc2c(c1)OCO2)N1CCOCC1 (stereo unspecified)	KCNK3 block -11.4 | KCNK3 confirm 70.3 | KCNK3 uninduced inactive
O=S(=O)(c1ccccc1)N1CCN=C1SCc1c(F)cccc1Cl	KCNK3 block -11 | KCNK3 confirm 121 | KCNK3 uninduced 0.14
Cc1ccc(S(=O)(=O)CCC(=O)c2cccc([N+](=O)[O-])c2)cc1	KCNK3 block -9.5, Kir21 block -9.5 | KCNK3 confirm 114 | KCNK3 uninduced 0.12
COc1ccc(NC(=O)Nc2ccc(F)c(F)c2)c(OC)c1	none
NNC(=O)Cn1c(-c2nonc2N)nc2ccccc21	none
COC(=O)Cc1ccc(NC(=S)N2CCN(c3cc(Cl)ccc3C)CC2)cc1	none
c1ccc(-c2nc(NCCCn3ccnc3)c3ccccc3n2)cc1	KCNK3 block -11.4 | KCNK3 confirm 100.0 | KCNK3 uninduced 0.148
COc1cccc(CNC(=S)Nc2cc(C)ccc2C)c1	none
Cc1ccc(C(=O)NCCN2C3=NC[C@H](Cc4ccc(O)cc4)N3C[C@H]2Cc2ccc(O)cc2)cc1Br	none
Cn1c(N)c(C(=O)COC(=O)CNC(=O)c2ccc(Cl)cc2Cl)c(=O)n(C)c1=O	none (no result: KCNK9 block, Kir21 block, hERG protect, KCNQ1 act, KCNQ1 inh)
CC(=O)Nc1ccc(Nc2nc(-c3ccccc3)nc3ccccc23)cc1	none
O=S(=O)(NCCc1ccccc1)c1ccc(Br)cc1	none
CCc1ccc2c(CN3CCc4ccccc43)cc(=O)oc2c1	KCNK3 block -13.2 | KCNK3 confirm 83.3 | KCNK3 uninduced inactive
CC(=O)N(C1=C(Cl)C(=O)c2ccccc2C1=O)C1CCCCC1	KCNK3 block -11.5, KCNK9 block -6.9 | KCNK3 confirm 140.3 | KCNK3 uninduced 0.087
Cc1ccsc1CN(C)CC(=O)NCC(=O)Nc1ccc(F)cc1	none (no result: KCNK9 block, Kir21 block, hERG protect, KCNQ1 act, KCNQ1 inh)
Cc1nc(SC2CC(=O)N(c3cc(Cl)cc(Cl)c3)C2=O)nc2c1CCCC2 (stereo unspecified)	KCNK3 block -9.8 | KCNK3 confirm 105 | KCNK3 uninduced 0.16
COc1ccc(NC(=O)c2ccc(-n3c(C)ccc3C)cc2)c(OC)c1	KCNK3 block -8.8 | KCNK3 confirm 124 | KCNK3 uninduced inactive
Cc1nn(CCCC(=O)Nc2cc(Oc3ccccc3)cc([N+](=O)[O-])c2)c(C)c1[N+](=O)[O-]	KCNK3 block -8.78 | KCNK3 confirm 123.7 | KCNK3 uninduced 0.138
COc1cc(/C=C/C(=O)OCC(=O)c2ccc3c(c2)NC(=O)CO3)ccc1OC(F)F	none (no result: KCNK9 block, Kir21 block, hERG protect, KCNQ1 act, KCNQ1 inh)
CCOC(=O)Cc1nn(Cc2ccccc2)c(=O)c2ccccc12	KCNK3 block -9.9 | KCNK3 confirm 109 | KCNK3 uninduced 0.15
CC(C)n1cc(-c2ccc(Cl)cc2)cc(C#N)c1=O	KCNK3 block -10 | KCNK3 confirm 107 | KCNK3 uninduced inactive
COC(=O)c1cccc(NC(=O)CC2C(=O)NCCN2C(=O)Nc2cc(C)cc(C)c2)c1 (stereo unspecified)	KCNK3 block -9.2 | KCNK3 confirm 119 | KCNK3 uninduced 0.14
O=C(N/N=C/c1c[nH]c2ccc(Br)cc12)c1ccn(Cc2ccc(Cl)cc2Cl)n1	KCNK3 block -9.8, KCNK9 block -7.2 | KCNK3 confirm 79 | KCNK3 uninduced inactive
